Measured values gathered from unrelated publications.
Protocols differ between the studies behind these lines.
Technique: competition with immobilised ligand
RPS6KA6 N-terminal kinase domain: Ribosomal protein S6 kinase alpha-6, N-terminal kinase domain (RPS6KA6, Homo sapiens, UniProt Q9UK32)
RPS6KA6 C-terminal kinase domain: Ribosomal protein S6 kinase alpha-6, C-terminal kinase domain (RPS6KA6, Homo sapiens, UniProt Q9UK32)

SMILES | target | read-out | concentration | remaining binding
O=C(c1ccc(Nc2nccc(-c3cc4ccccc4s3)n2)cc1)N1CCC(N2CCCC2)CC1 | RPS6KA6 N-terminal kinase domain | binding | 1 µM | 98%
O=C(Nc1c[nH]nc1C(=O)NC1CCNCC1)c1cc(F)cc(F)c1 | RPS6KA6 C-terminal kinase domain | binding | 1 µM | 100%
CN(C)c1nccc(-c2cnn3ncccc23)n1 | RPS6KA6 C-terminal kinase domain | binding | 1 µM | 100%
O=C(c1ccc(Nc2ncc(Cl)c(-c3cc4ccccc4s3)n2)cc1)N1CCC(N2CCCC2)CC1 | RPS6KA6 C-terminal kinase domain | binding | 1 µM | 89%
Cc1c(C(=O)O)cc(-c2ccc(C3CCNCC3)cc2)c2ccc(-c3ccc(C(F)(F)F)cc3)cc12 | RPS6KA6 C-terminal kinase domain | binding | 1 µM | 100%
O=C(NCCCN1CCOCC1)c1ccc(Nc2ncc(Cl)c(-c3ccc(Cl)s3)n2)cc1 | RPS6KA6 N-terminal kinase domain | binding | 1 µM | 72%
COc1ccc2c(c1)O[C@@H](c1ccc(OC)c(OC)c1)C[C@H]2NC(=O)C1(c2ccc3c(c2)OC(F)(F)O3)CC1 | RPS6KA6 N-terminal kinase domain | cell-free assay | 1 µM | 84%
Nc1ncc2c(n1)-c1c([nH]c3ccc(C#CC4CC4)cc13)CCCC2 | RPS6KA6 N-terminal kinase domain | binding | 1 µM | 78%
FC(F)(F)Oc1cccc(-c2cnc3ccc(-c4ccncc4)nn23)c1 | RPS6KA6 C-terminal kinase domain | binding | 5 µM | 34%
COc1cnc(Nc2cccc(S(N)(=O)=O)c2)nc1N1CCN(c2ccccc2)CC1 | RPS6KA6 N-terminal kinase domain | binding | 1 µM | 73%
CCS(=O)(=O)c1cc2cc(C[C@@](O)(CC(C)(C)c3ccc(F)cc3C(N)=O)C(F)(F)F)[nH]c2cn1 | RPS6KA6 N-terminal kinase domain | cell-free assay | 1 µM | 100%
O=C(c1ccc(Nc2ncc(Cl)c(-c3ccc(Cl)s3)n2)cc1)N1CCC(N2CCCC2)CC1 | RPS6KA6 C-terminal kinase domain | binding | 1 µM | 83%
CN(C)c1ncc(F)c(-c2cnn3ncccc23)n1 | RPS6KA6 C-terminal kinase domain | binding | 1 µM | 98%
NS(=O)(=O)c1cc(NC(=O)C2(c3ccccc3Cl)CC2)ccc1Oc1cccc(Cl)c1 | RPS6KA6 N-terminal kinase domain | cell-free assay | 1 µM | 100%
COc1cc(C(=O)N2CCC(N3CCN(C)CC3)CC2)ccc1Nc1ncc2c(n1)N(C)c1ccccc1C(=O)N2C | RPS6KA6 C-terminal kinase domain | binding | 10 µM | 2.2%
Cc1cnc(Nc2ccc(C(=O)N3CCC(N4CCCC4)CC3)cc2)nc1-c1cc2ccccc2s1 | RPS6KA6 N-terminal kinase domain | binding | 1 µM | 30%
CCCCN(CCCC)C(=O)CN1C[C@@H](c2cc(OC)c3c(c2)OCO3)[C@H](C(=O)O)[C@H]1CC(C)(C)CCC | RPS6KA6 N-terminal kinase domain | cell-free assay | 1 µM | 96.6%

SMILES | target | read-out | concentration | remaining binding
N[C@H]1CCN(c2nccc(-c3cnn4ncccc34)n2)C1 | RPS6KA6 C-terminal kinase domain | binding | 1 µM | 86%
CCN1CCN(Cc2ccc(C(=O)Nc3ccc(C)c(Oc4ccc5c(c4)CC(=O)N5)c3)cc2C(F)(F)F)CC1 | RPS6KA6 C-terminal kinase domain | binding | 1 µM | 89%
C[C@@H]1CN(c2cc(-c3nn(C)c4ccc(OC5(C)CC5)cc34)ncn2)C[C@H](C)O1 | RPS6KA6 C-terminal kinase domain | cell-free assay | 1 µM | 79%
Cc1cnn2ncc(-c3ccnc(N(C)C)n3)c2c1 | RPS6KA6 C-terminal kinase domain | binding | 1 µM | 100%
c1cncc(-c2cccc(Nc3nccc(NC4CCCCC4)n3)c2)c1 | RPS6KA6 N-terminal kinase domain | binding | 10 µM | 50%
CN(c1nccc(-c2cnn3ncccc23)n1)C1CC1 | RPS6KA6 C-terminal kinase domain | binding | 1 µM | 100%
COc1cnc(Nc2cccc(S(N)(=O)=O)c2)nc1N1CCN(c2ccccc2)C(=O)C1 | RPS6KA6 C-terminal kinase domain | binding | 1 µM | 92%
CC1CCCN1c1nccc(-c2cnn3ncccc23)n1 (stereo not drawn) | RPS6KA6 N-terminal kinase domain | binding | 1 µM | 99%
O=C(NCCCN1CCOCC1)c1ccc(Nc2nccc(-c3cc4ccccc4s3)n2)cc1 | RPS6KA6 C-terminal kinase domain | binding | 1 µM | 35%
CNC(=O)[C@@H]1CC[C@@H](n2c(-c3ccc4cnccc4c3)nc3ccc(C(=O)NCc4cccc(C(N)=O)c4)cc32)C1 | RPS6KA6 C-terminal kinase domain | binding | 1 µM | 97%
F[C@@H]1CCN(c2nccc(-c3cnn4ncccc34)n2)C1 | RPS6KA6 C-terminal kinase domain | binding | 1 µM | 92%
O=C(NCC1CCOCC1)c1n[nH]cc1NC(=O)c1c(F)cccc1F | RPS6KA6 N-terminal kinase domain | binding | 1 µM | 41%
O=C(O)c1cc(-c2ccc(C3CCNCC3)cc2)c2ccc(-c3ccc(C(F)(F)F)cc3)cc2c1 | RPS6KA6 N-terminal kinase domain | cell-free assay | 1 µM | 100%
COc1ncc2cc3ccccc3nc2c1C#N | RPS6KA6 C-terminal kinase domain | cell-free assay | 5 µM | 73%
O=C(O)[C@H]1[C@H](Cn2nnc3ccccc3c2=O)CC[C@@H]1C(=O)c1ccc(OCCC2CCOCC2)cc1 | RPS6KA6 C-terminal kinase domain | cell-free assay | 1 µM | 97%
CN(C)c1nccc(-c2cnc3ncccn23)n1 | RPS6KA6 N-terminal kinase domain | binding | 1 µM | 69%
